From ChEMBL document CHEMBL1140706, “A Novel iron-chelating derivative of the neuroprotective peptide NAPVSIPQ shows superior antioxidant and antineurodegenerative capabilities” (J Med Chem, 2008) come the findings set out here.

Data set [1] is described as follows: Iron chelating activity by ferrozine method. Format: functional. The method in brief:
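Competition with ferrozine for Fe(II) in 5% ammonium acetate buffer, pH 6.9. Compound (100–600 µM, duplicate) preincubated 30 min with 15 µM FeSO4, then 60 µM ferrozine added for 1 h at ambient temperature. Absorbance read at 562 nm with blank subtracted. Chelating effect % = [1 − sample/control] × 100. n = 3 in duplicate.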

Data set [2] concerns Brain. Kind of data set: Inhibition of iron/ascorbate-induced lipid peroxidation in Sprague-Dawley rat brain mitochondrial membrane homogenate at 15 uM. Format: functional, tissue-based. A digest of the protocol:
(§1)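 Crude mitochondrial fraction from brains of male Sprague-Dawley rats (250–300 g). Assay in 25 mM Tris-HCl pH 7.5 with 25 µM ascorbate, 40 µg protein, 1.5 µM FeSO4 and compound (10–750 µM). Shaken 2 h at ambient temperature, then TCA stop and TBA at 95 °C for 30 min. Read at 532 nm, blank subtracted, percent of control. n = 3 in duplicate.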

A short description of data set [3]: Effect on iron-induced hydroxyl radical generation assessed as reduction in EPR signals at 300 uM relative to control. Format: functional. More on the design: scale not given: the % may be the effect or the level left. The method in brief:
(§2)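 Fenton system of 100 µM FeSO4, 200 µM H2O2 and 35 mM PBN spin trap. Compound added 2 min before H2O2. EPR spectrum recorded at room temperature in a quartz flat cell. PBN-OH spin adduct level estimated from peak intensity of the middle field doublet and expressed as percent of control. Mean ± SEM, n = 3.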

For data set [4], the system named is SH-SY5Y. Kind of data set: Neuroprotective activity against hydrogen persoxide-induced cell death in human SH-SY5Y cells assessed as cell viability at 1 uM by MTT assay relative to control. Type of data set: cell-based. The note with it: read-out: Activity. The method in brief:
(§3)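 SH-SY5Y cells grown in 1:1 Eagle MEM/Ham's F-12 with 10% FCS, 37 °C, 5% CO2; seeded 0.5 × 10^4 cells/well, attached 24 h. Compounds or vehicle added just before 80 µM H2O2. After 24 h at 37 °C, MTT added for 2 h, then SDS/HCl for a further 24 h; absorbance read at 570/650 nm. Viability expressed as percent of cells not treated with H2O2.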
In general terms: Tetrazolium assays rely on reduction of a dye to a coloured formazan, in cell work by metabolically active cells.

For data set [5], the system named is SH-SY5Y. Kind of data set: Neuroprotective activity against hydrogen persoxide-induced cell death in human SH-SY5Y cells assessed as cell viability at 10 uM by MTT assay relative to control. Format: cell-based. The note with it: read-out: Activity. The method in brief:
as §3

In data set [6] the test system is Brain. The data set is described as follows: Inhibition of iron/ascorbate-induced lipid peroxidation in Sprague-Dawley rat brain mitochondrial membrane homogenate at 100 uM. Type of data set: functional, tissue-based. A digest of the protocol:
as §1

Data set [7] in a line: Effect on iron-induced hydroxyl radical generation assessed as increase in PBN-OH radical spin adduct concentration at 600 uM. Format: functional. A digest of the protocol: as §2
The test system of data set [8] is Brain. Kind of data set: Inhibition of iron/ascorbate-induced lipid peroxidation in Sprague-Dawley rat brain mitochondrial membrane homogenate. Format: functional, tissue-based. The method in brief: as §1
Data set [9] is described as follows: Effect on iron-induced hydroxyl radical generation assessed as reduction in EPR signals relative to control. Type of data set: functional. More on the design: scale not given: the % may be the effect or the level left. A digest of the protocol: as §2
A short description of data set [10]: Effect on iron-induced hydroxyl radical generation assessed as reduction in EPR signals. Format: functional. The method in brief: as §2
Data set [11] concerns SH-SY5Y. Kind of data set: Neuroprotective activity against hydrogen persoxide-induced cell death in human SH-SY5Y cells upto 10 uM by MTT assay. Format: ADME, cell-based. A digest of the protocol:
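SH-SY5Y cells seeded at 0.5 × 10^4 per well in MEM/F-12 with 10% FCS and allowed to attach for 24 h. Compound added immediately before 80 µM H2O2, then 24 h at 37 °C. MTT for 2 h, then SDS/HCl lysis for 24 h, read at 570/650 nm. Viability expressed as percent of cells not treated with H2O2. n = 7 over two experiments.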

The structures appear in SMILES notation. Active and inactive are the calls of the source. The calls are words filed in the database; no cut-off is given here.

Regarding `CC(=O)N(O)CCCCCNC(=O)CCC(=O)N(O)CCCCCNC(=O)CCC(=O)N(O)CCCCCN` [DEFEROXAMINE], in data set [1], the IC50 (usually the concentration that gives 50% inhibition) was 10 µM. In the data set on Brain [2], the outcome was Active. For the same molecule, the Activity in [3] (300 uM) turned out to be 12%. The viability at 1 µM in the data set with SH-SY5Y [4] is 76%. Moreover, the viability at 10 µM in the data set with SH-SY5Y [5] came to 76%.
As for `CC[C@H](C)[C@H](NC(=O)[C@H](CO)NC(=O)[C@@H](NC(=O)[C@@H]1CCCN1C(=O)[C@H](C)NC(=O)[C@@H](N)CC(=O)NO)C(C)C)C(=O)N1CCC[C@H]1C(=O)N[C@@H](CCC(N)=O)C(=O)O`, in data set [1], the midpoint of inhibition, the IC50, lay at 360 µM. The result (in the data set with Brain [6]; in [7]) was inactive.
Take `CC[C@H](C)[C@H](NC(=O)[C@H](CO)NC(=O)[C@@H](NC(=O)[C@@H]1CCCN1C(=O)[C@H](C)NC(=O)[C@@H](N)CC(=O)NO)C(C)C)C(=O)N1CCC[C@H]1C(=O)N[C@@H](CCC(N)=O)C(=O)NO`: the figures for the IC50 (in data set [1]; in the data set with Brain [8]; in data set [10]) were 170 µM, 340 µM and 150 µM, respectively. For the same molecule, the outcome with Brain [6] was inactive. The Activity in data set [9] was 28%; in data set [3] (600 uM, in the assay text read “at 600 uM” for “at 300 uM”) it was 28%; in the data set on SH-SY5Y [11] it was “Non-toxic”.
For `CC[C@H](C)[C@H](NC(=O)[C@H](CO)NC(=O)[C@@H](NC(=O)[C@@H]1CCCN1C(=O)[C@H](C)NC(=O)[C@@H](N)CC(N)=O)C(C)C)C(=O)N1CCC[C@H]1C(=O)N[C@@H](CCC(N)=O)C(=O)NO`, the IC50 in [1] was found to be 360 µM. Further, the result (in the data set with Brain [6]; in data set [7]) was inactive.
